Published values of several laboratories.
Compare with care: the assays were run in different laboratories.
Observed: enzyme activity
RET: Proto-oncogene tyrosine-protein kinase receptor Ret (RET, Homo sapiens, UniProt P07949)

| Structure (SMILES) | target | test | setting | remaining activity [%] |
| --- | --- | --- | --- | --- |
| Cc1ccc(C(=O)Nc2ccc(CN3CCN(C)CC3)c(C(F)(F)F)c2)cc1C#Cc1cnc2cccnn12 | RET | – | 23.5 nM | 1.3 |
| CCCOc1ccc(OC)c(F)c1C(=O)c1ccc(C(=O)N[C@@H]2CNC[C@H]2NC(=O)c2ccc3[nH]ncc3c2)cc1 | RET | inhibitor | 0.1 µM | 98 |
| COC(=O)c1cccc(NC(=O)Nc2cc(C)c3nc(NC(=O)c4ccccc4)sc3c2)c1 | RET | inhibitor, radiometric | 10 µM | 103 |
| CC(C)(O)[C@H]1CC[C@H](Nc2ccc3ncc(-c4cccc(C(F)(F)F)c4)n3n2)CC1 | RET | inhibitor | 1 µM | 86.9 |
| CCOc1ccc(NC(=O)Nc2cc(OC)c3nc(NC(=O)c4ccccc4)sc3c2)cc1 | RET | inhibitor, radiometric | 0.1 µM | 115 |
| Cc1[nH]c(/C=C2\C(=O)Nc3ccc(F)cc32)c(C)c1C(=O)N[C@H]1CCN(C(=O)N(C)C)C1 | RET | inhibitor | 0.1 µM | 62 |
| Cc1cnc(NC2CCOCC2)nc1-n1cnc(C(=O)NC(CN)c2cc(F)cc(Cl)c2)c1 (stereo not shown) | Proto-oncogene tyrosine-protein kinase receptor Ret (RET, Homo sapiens, UniProt P07949, V804L) | inhibitor, radiometric | 1 µM | 93 |
| COc1cc(NC(=O)Nc2ccccc2Br)cc2sc(NC(=O)c3ccccc3)nc12 | RET | inhibitor, radiometric | 0.1 µM | 106 |
| COc1cc(Cl)c(C(=O)N[C@@H](CN[C@H]2CC[C@@H](N)CC2)Cc2ccc(C#N)cc2)cc1-c1ccc(CN[C@H](C)c2ccc(C)cc2)o1 | RET | inhibitor | 1 µM | 110 |
| CC(C)(C)c1nc2c(s1)c1nc(N)ncc1c1ccc(NS(=O)(=O)c3c(F)cccc3F)c(F)c12 | RET | inhibitor, radiometric | 1 µM | 69 |
| CCN(CC)CCNC(=O)c1c(C)[nH]c(/C=C2\C(=O)Nc3ccc(F)cc32)c1C | RET | inhibitor | 1 µM | 0 |
| COc1cccc(NC(=O)Nc2c(-c3ccc(Cl)cc3)nn(-c3ccc(F)cc3)c2N)c1 | RET | inhibitor, radiometric | 0.1 µM | 110 |
| O=C(Nc1cnn(-c2csc(C(=O)NC3COC3)c2)c1)Nc1c(F)cccc1Cl | RET | inhibitor | 5 µM | 98.1 |
